High-throughput results deposited in PubChem BioAssay by several laboratories.
M1 agonist: M1 muscarinic receptor agonism | CHO-M1 cells, Fluo-4 calcium fluorescence, agonist mode; active compounds read high | B-score at 10 µM | hit rate 3% among 64,000 | AID 626;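 active means fluorescence rise, raw or as B-score row- and column-corrected plate score, outside the 99.7% band of its plate's samples, either direction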
M1 antagonist: M1 muscarinic receptor (rat) antagonism. P08482. CHO-M1 cells, Fluo-4 calcium, ACh EC80 antagonist mode; active compounds read low. B-score at 10 µM. hit rate 3.4% among 64,000. AID 628;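 active means calcium fluorescence response, raw or row-and-column corrected B-score, differing from the plate sample mean either way at a set confidence level, mostly lower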
D1 mod: allosterically modulates the human D1 dopamine receptor. P21728. HEK293 D1, CRE-luciferase, dopamine EC30 potentiation; actives deviate in either direction. B-score at 10 µM. hit rate 5.9% among 58,000;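 active means luminescence count or its row- and column-corrected plate score outside the 99.7% band of the plate's sample wells, on either side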
SF-1 act: SF-1 (human) activation; Q13285; CHO-K1 Gal4-SF-1 LBD luciferase reporter; % increase over DMSO SF-1-specific signal; activation, % at 10 µM; hit rate 1.9% among 65,000;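 active means activation above the mean activation of all tested compounds plus 3 SD, cut at about 50% in these data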
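Assay system: CHO-K1 cells co-transfected with Gal4 DBD–human SF-1 LBD, 5xGal4 luciferase reporter; doses: 10 µM only; incubation: 20 h compound exposure at 37 °C after 1 h cell settling; signal: luciferase light emission; evaluation: percent activation versus DMSO; repeats: one test per compound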
RORa activator: RORA (human) activation. P35398. CHO-K1 Gal4-RORA LBD luciferase reporter, luminescence; percent increase over mock-subtracted basal signal. activation, % at 10 µM. hit rate 1.5% among 65,000. AID 560;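 active means activation above the mean of all tested compounds plus 3 SD, cut at about 49% in these data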;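 further: 0% = DMSO-treated RORA cells and 100% = added signal equal to DMSO minus mock-transfected cells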
Target sequence (P35398 whole entry, looked up, the tested form may be a part): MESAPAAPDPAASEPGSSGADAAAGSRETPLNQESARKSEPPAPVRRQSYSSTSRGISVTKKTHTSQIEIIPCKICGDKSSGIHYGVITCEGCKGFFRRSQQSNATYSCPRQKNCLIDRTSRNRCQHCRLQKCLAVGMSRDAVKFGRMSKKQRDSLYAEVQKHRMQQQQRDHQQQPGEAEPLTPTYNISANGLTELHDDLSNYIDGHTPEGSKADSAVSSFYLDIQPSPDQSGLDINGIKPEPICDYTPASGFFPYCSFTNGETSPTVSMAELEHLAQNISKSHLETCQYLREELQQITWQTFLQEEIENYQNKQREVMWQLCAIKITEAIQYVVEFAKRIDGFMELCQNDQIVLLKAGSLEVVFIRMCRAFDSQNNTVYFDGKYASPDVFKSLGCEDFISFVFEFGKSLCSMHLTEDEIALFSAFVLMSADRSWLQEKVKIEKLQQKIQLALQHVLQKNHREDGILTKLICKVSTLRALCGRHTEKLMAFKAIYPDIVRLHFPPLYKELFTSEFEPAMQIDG
mHtt clearance: compounds clearing mutant huntingtin protein; HeLa Exon1htt(103Q)mCFP, aggregate imaging; zero = plate's median compound well; inhibition, % at 1.5 µM; hit rate 0.42% among 47,000; AID 853;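 active means inhibition of aggregate fluorescence above about 70%, also judged a hit by eye on the cell image, limit read from the data, passing the limit was not always enough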;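 further: cells exposed to compound for three days before fixation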
D1 mod confirm: D1 receptor (human) allosteric modulation, confirmed; luminescence at 10 µM; hit rate 88% among 2,200; HEK293 D1 CRE-luciferase, dopamine EC30 potentiation; active compounds read high; shares compounds with D1 mod; AID 642;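 active means luminescence in either of two replicates above the same-plate mean plus 3 SD of the low-dose dopamine control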
D1 ag no DA: D1 (human) signaling in absence of dopamine; HEK293 D1 CRE-luciferase, luminescence, no dopamine; active compounds read high; luminescence at 10 µM; AID 646; shares compounds with D1 mod; hit rate 0.8% among 1,900; in the data active means luminescence above about 3900
Isoprot counter: alters isoproterenol CRE-luciferase response in HEK293 cells | shares compounds with D1 mod | calls only at 10 µM | HEK293 D1 CRE-luciferase, isoproterenol EC30 counter-screen | hit rate 63% among 2,200;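 active means luminescence in either replicate above plate mean of wells with a partly effective reference agonist dose plus 3 SD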;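 further: isoproterenol raises cAMP through native beta-adrenoceptor Gs so signal bypasses D1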
* = called active by the depositor; i = inactive; ? = inconclusive; / = no result shown; + = active, no number. Sampled rows, rich in hits. Any-hit rate of the full collection: about 11%.

SMILES	M1 agonist	M1 antagonist	D1 mod	SF-1 act	RORa activator	mHtt clearance	D1 mod confirm	D1 ag no DA	Isoprot counter
Clc1cccc2sc(N3CCCCC3)nc12	1.5	-0.72	0.62	48	13	-7	/	/	/
COc1ccc(-c2nc(CSCC(=O)NCC3CCCO3)c(C)o2)cc1OC (stereo unspecified)	0.8	0.66	1.7	2	-6	-42	/	/	/
CCCCn1c(NC(=O)CC)c(C#N)c2nc3ccccc3nc21	-1.2	0.28	7.2*	0	18	-52	14868*	1560	+
N#Cc1c(N)nc(-c2ccccc2)nc1-c1ccccc1	-0.44	0.027	18*	-8	-3	/	18844*	1712	i
CCc1nnc(NC(=O)CSc2ncc(-c3ccccc3)n2CC)s1	0.57	-0.057	3.5*	-3	-9	/	8216*	1656	i
CCOC(=O)c1cc2c(=O)n3ccccc3nc2n(CCCOC)c1=NC(C)=O	-0.18	0.14	4.7*	10	6	/	9064*	/	i
CC1C2C(C)N(C)C(=O)N(C)C2N(C)C(=O)N1C (stereo unspecified)	-0.23	0.0052	0.3	5	-27	46	/	/	/
CCCCOc1ccc(C(=O)C(CN2CCOCC2)c2ccccc2)cc1 (stereo unspecified)	/	/	/	/	/	-13	/	/	/
Cc1ccc(O)c(CNc2ccccn2)c1	0.58	-0.16	0.15	32	17	/	/	/	/
CCOC(=O)c1c(N)sc2c1CCCC2	-0.051	-0.086	5.2*	-6	4	/	15712*	1680	+
CCSc1cnc(-c2ccccc2)n1CC	0.98	0.16	4.5*	-9	3	/	8832*	1620	i
Cn1nnnc1SCCNC/C=C/c1ccccc1	-0.52	-0.14	-0.041	-13	-6	21	/	/	/
CC(=O)C(C)Oc1ccc2c3c(c(=O)oc2c1C)CCCC3 (stereo unspecified)	-0.77	-0.23	3.2*	7	60*	?	9268*	1608	+
CC1(C)Cc2c(C#N)c(N)sc(=S)c2CO1	-0.36	-0.25	9.1*	-16	-24	/	17212*	1388	+
COc1ccc2nc(SCC(=O)NC(C)C)[nH]c2c1	-0.91	-0.68	-0.055	9	12	/	/	/	/
CNC(=O)N(C1=NCC(C)(C)S1)c1ccc(F)c(Cl)c1	0.15	0.55	11*	24	7	-3	25560*	1876	+
Cc1onc(-c2ccccc2)c1C(=O)N1CCN(C/C=C/c2ccccc2)CC1	-1.6	0.099	-0.028	13	36	-75	/	/	/
CCc1ccc(NC(=O)CSc2nnc(Cn3c(=O)sc4ccccc43)n2C)cc1	-0.95	0.017	/	4	-7	/	/	/	/
COc1ccc(OC)c(NC(=O)CN(c2ccc(OC)c(Cl)c2)S(C)(=O)=O)c1	-0.62	-0.077	4*	-14	8	/	16872*	1728	+
CC(=O)c1ccc(NC(=O)CCn2c(=O)oc3ccccc32)cc1	0.12	0.97	-0.8	-5	2	-98	/	/	/
O=C(Nc1ccc(Cl)cc1C(=O)Nc1ccncc1)c1ccco1	-0.32	-0.28	8.7*	-20	-9	/	11616*	/	+
CC(C)OC(=O)c1sc2nc(-c3ccccc3)ccc2c1N	/	/	/	/	/	-10	/	/	/
CCC1C2CN(C(C)=O)CC=C2C(C#N)=C(N)C1(C#N)C#N (stereo unspecified)	-0.49	-0.24	-0.88	3	-4	?	/	/	/
CCOc1ccccc1NC(=O)CCSc1nc2n[nH]c(C)c2c(=N)n1-c1ccccc1Cl	1.6	-0.87	3.8*	1	1	/	11132*	1584	+
COc1ccc(-c2nc(CS(=O)CC(=O)NC3CCCc4ccccc43)c(C)o2)cc1OC (stereo unspecified)	0.91	0.23	4.4*	26	26	/	9276*	/	+
SMILES	M1 agonist	M1 antagonist	D1 mod	SF-1 act	RORa activator	mHtt clearance	D1 mod confirm	D1 ag no DA	Isoprot counter
Clc1ccccc1Cn1nnc2c(NCC3CC3)ncnc21	-0.3	-0.32	2.8*	0	-5	16	6104*	1744	+
Cc1oc2c(c1C(=O)Nc1ccc(C(=O)O)cc1)CCCC2	/	/	/	/	/	29	/	/	/
Cn1c(SCC2CCCCC2)nnc1-c1ccncc1	0.056	0.11	0.35	30	4	/	/	/	/
Cc1nc(SCC#N)c2c(C)c(C)sc2n1	0.28	-0.92	5.8*	-6	-6	-8	13352*	1616	+
OCC(CO)(CO)n1cnnn1	-0.32	-0.039	3.5*	-3	0	/	5960	1496	i
O=C(CSc1nnc2sc3ccccc3n12)NCc1ccc2c(c1)OCO2	0.2	0.37	-0.0052	-6	-8	/	/	/	/
O=C1CCC([N+](=O)[O-])C(c2ccc(Cl)cc2)N1 (stereo unspecified)	/	/	/	/	/	14	/	/	/
COc1ccc(C2CC(=O)c3cnc(NC(=O)c4ccccc4)nc3C2)cc1OC (stereo unspecified)	0.054	-0.31	4.6*	-15	13	/	9012*	1692	+
Cc1cc(NC(=O)c2ccccc2Oc2ccccc2)no1	0.0016	-0.87	6.2*	-10	-1	/	9100*	1632	i
CN=CC1=C(O)CC(C)(C)CC1=O	0.0051	-0.045	-1.3	6	-27	/	/	/	/
COc1ccc(-c2cc(C(=O)N3CCCCC3)no2)cc1OC	-0.31	-0.11	9.5*	77*	6	-2	14812*	/	+
COc1ccc(-c2nnc(-c3ccc(Br)o3)o2)cc1OC	1.5	0.67	4.8*	6	-4	/	8496*	1540	i
CCOc1ccc(-c2cc(NC(=O)Cn3ncc4c3-c3ccccc3OC4)on2)cc1OCC	0.21	0.99	4.2	24	23	/	/	/	/
COc1ccccc1N(CC(=O)NCc1ccccc1)C(=O)CCC(=O)Nc1cc(C)ccn1	/	/	/	/	/	22	/	/	/
CCOC(=O)c1c(N)n[nH]c1-c1ccc(OC)cc1	-1.3	0.1	9*	1	-2	-41	16256*	/	+
O=C(Nc1ccc(Cl)c(Cl)c1)N1CCSCC1	/	/	/	/	/	32	/	/	/
CCOCCCNS(=O)(=O)c1ccc(NC(=O)c2ccccc2)cc1	-1.6	-0.057	0.93	-20	-17	27	/	/	/
CC(C)(C)n1ncc2c(=O)n(Cc3c(F)cccc3Cl)cnc21	-0.0054	-0.19	6*	-8	9	-25	9180*	784	+
